Screening data deposited in PubChem by several laboratories.
Rows were chosen to be rich in hits. Some 2.2% of all compounds tested hit in one or more screens of this group.
eIF4H FP inh = human eIF4H binding inhibitors, primary screen, translation initiation inhibitor project, biochemical, uHTS, fluorescence polarization | AID 2012, 2009 | 0.94% of 290,000 active | eIF4H fluorescence polarization binding assay | inhibition, % at 35 µM | Eukaryotic translation initiation factor 4H (Homo sapiens), Q15056;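 also: calls also rest on retests at 20 µM and on dose response follow-up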
PABP FP inh = PABP poly(A) RNA binding inhibitors, primary screen, biochemical, fluorescence polarization, uHTS | 1% of 290,000 active | Polyadenylate-binding protein 1 (Homo sapiens), P11940 | calls only at 35 µM;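 also: calls also rest on retests at 20 µM and on dose response follow-up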
MLLE-PAM2 inh = inhibitors of PABP1 MLLE–PAM2 peptide binding, primary screen, biochemical, fluorescence polarization, FITC-PAM2, GST-MLLE; inhibition, % at 20 µM; AID 588489, 2011; 0.36% of 360,000 active; Polyadenylate-binding protein 1 (Homo sapiens), P11940; in the data active = inhibition above about 35%, passing the limit was not always enough
IMP-1 inh = IMP-1 metallo-beta-lactamase inhibitors, primary screen, biochemical, epi-absorbance readout, Pseudomonas aeruginosa enzyme. metallo-beta-lactamase IMP-1 (Pseudomonas aeruginosa). purified IMP-1, nitrocefin hydrolysis, epi-absorbance fluorescence. inhibition, % at 5.6 µM. 0.45% of 290,000 active;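 active = inhibition above the mean plus 3 SD of all compounds in the same screening run, cut at about 4.5% in these data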
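Test system: recombinant IMP-1 enzyme, purified / Medium: HEPES buffer pH 7.1 with ZnSO4 and Brij 35 / Doses: single dose, 5.6 µM / Times: 25 °C, 15 min preincubation, 25 min reaction / Detection: Epi-absorbance via hydrolysed-nitrocefin quenching of white-plate fluorescence, 480/530 nm, EDTA stop / Evaluation: percent inhibition from optical density relative to buffer-blank wells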
VIM-2 inhibitor = VIM-2 metallo-beta-lactamase inhibitors, primary screen, biochemical, epi-absorbance readout, Pseudomonas aeruginosa enzyme; purified VIM-2, nitrocefin hydrolysis, epi-absorbance fluorescence; 0.89% of 290,000 active; inhibition, % at 5.6 µM;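 active = inhibition above the mean of all tested compounds plus 3 SD, cutoff set per screening run, cut at about 7.5% in these data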;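 also: red hydrolysis product quenches plate fluorescence so inhibitors raise well fluorescence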
A number is an active result; 0 = inactive; - = no result given; + = active, no number. Unless noted, no rule for the calls is given here.

SMILES | eIF4H FP inh | PABP FP inh | MLLE-PAM2 inh | IMP-1 inh | VIM-2 inhibitor
Cn1ccc(CC(=O)N2CCC(N3CCC(C(=O)N4CCCC4)CC3)CC2)c1 | 52 | + | 0 | 0 | 0
N#Cc1c(SCC(=O)Nc2nc3ccc(Br)cc3s2)sc2c(O)cc(=O)[nH]c12 | 73 | + | 0 | 0 | 0
COc1ccc(CCNC(=O)CCNC(=O)c2ccco2)cc1 | 0 | 0 | 0 | 0 | 0
O=C(COc1ccccc1)Nc1nnc(-c2ccco2)o1 | 0 | + | 0 | 0 | 0
Cc1cc(C)cc(OCC(=O)N/N=C/c2ccco2)c1 | 0 | 0 | 0 | 0 | 0
COc1ccc2cc(CN(CCc3ccccc3)Cc3nnnn3Cc3ccco3)c(=O)[nH]c2c1 | 55 | + | 0 | 0 | 0
CC(C)N(C(=O)Nc1ccc2nsnc2c1)C(C)C | 101 | + | - | 0 | 0
CCCc1n(CC(O)COC2CCCCC2)c2ccccc2[n+]1C (stereo unspecified) | 0 | + | 0 | 0 | 0
COc1ccc2c(C#N)c3ccccn3c2c1 | 0 | 0 | 54 | 0 | 0
CCNC(=O)c1sc(=S)n(-c2ccc(C)cc2)c1N | 0 | 0 | 44 | 0 | 0
CCCc1[nH][nH]c(=O)c1C(c1ccc(Br)cc1)C(C#N)C#N (stereo unspecified) | 0 | 0 | 0 | 0 | 8.8
CN(C(=O)CSc1nc2ccc([N+](=O)[O-])cc2s1)C1CCS(=O)(=O)C1 (stereo unspecified) | 0 | 0 | 0 | 0 | 0
CN1CCc2c(sc3nc(NCCO)n(-c4cccc(Cl)c4)c(=O)c23)C1 | 0 | 0 | 0 | 0 | 0
CCC(c1nnnn1Cc1ccco1)N(Cc1cc2cc(C)cc(C)c2[nH]c1=O)CC1CCCO1 (stereo unspecified) | 20 | 0 | 0 | 0 | 0
COc1ccc(Nc2nc3ccccc3nc2C)cc1 | 61 | + | 0 | 0 | 0
COc1cccc(CN(C)Cc2nc(Cc3ccccc3Cl)no2)c1 | 0 | 0 | 0 | 0 | 0
O=C(COC(=O)CNC(=O)C1CCCCC1)Nc1ccc(Cl)cc1F | 0 | 0 | 0 | 0 | 0
Cn1c(C(=O)NC2CC2)cc2c(=O)n(C)c3ccccc3c21 | 0 | 0 | 0 | 0 | 17
CCc1nn2c(=O)cc(COc3ccc(/C=C4\C(=N)N5N=C(C)SC5=NC4=O)cc3)nc2s1 | 70 | + | 0 | 0 | 0
COc1ccc(NC(=O)COc2cccc3c2CCN(Cc2cccnc2)C3=O)cc1 | 0 | 0 | 0 | 0 | 0
C[C@@H]1CN([C@@H](C)CO)C(=O)c2cc(C3=CCCCC3)cnc2O[C@H]1CN(C)C(=O)Nc1cccc(F)c1 | - | - | 0 | - | -
NC(=O)CC(NC(=O)Cc1ccc(Cl)cc1)c1ccc(NCCCN2CCCC2=O)c([N+](=O)[O-])c1 (stereo unspecified) | 69 | 0 | 0 | 0 | 0
NCCCCC(N)c1cn([C@@H](CCC(=O)O)C(=O)N2CCNCC2)nn1 (stereo partly specified) | - | - | 0 | - | -
O=C(COC(=O)c1ccccc1O)NCc1ccc2c(c1)OCO2 | - | - | 0 | - | -
CCOC(=O)c1c(C)[nH]c(C)c1S(=O)(=O)NC1CCN(C(=O)OCC)CC1 | 0 | 0 | 0 | 0 | 0
SMILES | eIF4H FP inh | PABP FP inh | MLLE-PAM2 inh | IMP-1 inh | VIM-2 inhibitor
c1nc(N2CCOCC2)c2sc3nc(N4CCOCC4)c4c(c3c2n1)CCCC4 | - | - | - | 0 | 0
CC(Oc1ccc2ccc(=O)oc2c1)C(=O)NC(Cc1c[nH]c2ccc(O)cc12)C(=O)O (stereo unspecified) | 87 | 0 | 0 | 0 | 0
O=C(NC(=S)Nc1ccc(S(=O)(=O)N2CCCC2)cc1)c1cccs1 | 0 | 0 | 47 | 0 | 0
Cc1cc(C)c2cc(C(=O)N3CCC(C(=O)c4ccc(F)cc4)CC3)[nH]c2c1 | 0 | 0 | 0 | 4.5 | 0
Cn1cnnc1SCC(=O)NN(c1ccccc1)c1ccccc1 | 0 | 0 | 0 | 0 | 0
N#Cc1c(SCc2ccc(Cl)cc2)sc(C(=O)c2ccccc2)c1N | 0 | 0 | 0 | 0 | 0
Cc1c(O)nc(SCC(=O)Nc2ccc3c4c(cccc24)CC3)n(-c2ccccc2)c1=O | 0 | 0 | 0 | 0 | 0
COC/C=C/C1=CC2=CC(=O)C(C)(OC(=O)c3cnc4ccccc4n3)C(=O)C2=CN1c1ccc(CO)cc1 (stereo unspecified) | 102 | + | - | 0 | 0
Nc1ccc(-c2nc3ccccc3o2)cc1 | 0 | + | 0 | 0 | 0
Cc1cccc(C(=O)OCC(=O)c2cccc(Br)c2)c1O | 0 | 0 | 0 | 0 | 0
C[C@H](CO)N1C[C@H](C)[C@@H](CN(C)Cc2ccccc2F)Oc2ncc(Br)cc2C1=O | - | - | 0 | - | -
N#CC1=C(N)Oc2n[nH]c(-c3cccs3)c2C1c1ccccc1C(=O)O (stereo unspecified) | 0 | 0 | 0 | 0 | 0
COc1ccc(OCCNc2cc(N3CCCCC3)ccc2[N+](=O)[O-])cc1 | 0 | 0 | 0 | 0 | 0
O=C1SC(c2ccccc2)=N/C1=C/c1ccco1 | 50 | + | 0 | 0 | 0
O=C(NCc1nnc2c(C(F)(F)F)cc(Cl)cn12)c1ccc2c(c1)OCO2 | 0 | 0 | 0 | 0 | 0
COCCNC(=O)c1cc2nc(-c3ccccc3)cc(C)n2n1 | 0 | 0 | 0 | 0 | 0
N#Cc1c(=O)c2nc(NCc3ccccc3)ncc2n2ccccc12 | 84 | + | 0 | 0 | 0
Cc1c(N2C(=O)/C(=C3\C(=O)N(CC(=O)O)c4ccccc43)SC2=S)c(=O)n(-c2ccccc2)n1C | 0 | 0 | 52 | 0 | 0
Cc1cc(/C=C2\SC(=S)NC2=O)c(C)n1-c1ccc(O)cc1 | 0 | 0 | 0 | 0 | 8.1
Cc1c2cnn(CC(=O)Nc3c(F)c(F)cc(F)c3F)c(=O)c2c(C)n1Cc1ccccc1F | 95 | + | 0 | 0 | 0
CN1CCCN(Cc2nc(-c3ccc(Cl)cc3)no2)CC1 | 0 | 0 | 0 | 0 | 0
Cn1c2ccc(F)cc2c2nc3ccccc3nc21 | 0 | 0 | 0 | 0 | 7.9
Cc1ccc2c(CN3CCN(Cc4ccccc4)CC3)cc(=O)oc2c1C | 0 | 0 | 0 | 0 | 9.9
CCOc1ccc2[nH]c(=O)c(C(c3nnnn3Cc3ccco3)N3CCCC(C)C3)cc2c1 (stereo unspecified) | 30 | 0 | 0 | 0 | 0
CCC(C)(C)n1nnnc1C(C(C)C)N(Cc1ccco1)Cc1cc2cc3c(cc2[nH]c1=O)OCO3 (stereo unspecified) | 0 | + | 0 | 0 | 0
SMILES | eIF4H FP inh | PABP FP inh | MLLE-PAM2 inh | IMP-1 inh | VIM-2 inhibitor
COc1ccc(/C=C2\Sc3ccc(C(=O)NCCCN4CCCC4)cc3N(C)C2=O)cc1OC | 0 | 0 | 0 | 0 | 11
CCCCn1c(N)c(N(Cc2ccccc2OC)C(=O)CCC(C)C)c(=O)[nH]c1=O | 0 | 0 | 0 | 0 | 0
O=C(Nc1c(-c2ccc3c(c2)OCO3)[nH][nH]c1=O)c1ccc2c(c1)OCO2 | - | - | 0 | - | -
CC(=O)N=c1c(C#N)cc2c(=O)n3cccc(C)c3nc2n1Cc1ccco1 | 71.5 | + | 0 | 0 | 0
CC(C)(C)C1CCC(=NNc2nc3ccccc3[nH]2)CC1 (stereo unspecified) | 0 | + | 0 | 0 | 0
COc1ccc(NC(=O)CSc2[nH]c(=O)cc(C)c2C#N)cc1OC | 0 | 0 | 0 | 0 | 0
COC/C=C/C1=CC2=CC(=O)C(C)(OC(=O)c3cnc4ccccc4n3)C(=O)C2=CN1CC(C)C (stereo unspecified) | - | - | 0 | - | -
Cn1cc(-c2csc(C(O)c3ccccc3)n2)cn1 (stereo unspecified) | - | - | 0 | - | -
COC(=O)c1ccccc1NC(=O)Cc1nc(-c2ccccc2)sc1-c1ccc(C)cc1 | + | + | 0 | 0 | 0
O=C(CCc1nnc2ccc(NCc3ccco3)nn12)Nc1cccc(F)c1 | 0 | 0 | 0 | 0 | 0
